Source: ChEMBL document CHEMBL4251669, “Identification of Gibberellic Acid Derivatives That Deregulate Cholesterol Metabolism in Prostate Cancer Cells” (2018)
Calls of active or inactive are those of the source. The rule behind the calls is not given here.

Experiments:
LNCaP [1] = assay: Induction of cholesterol metabolism deregulation in human LNCAP cells assessed as reduction in NBD-cholesterol uptake at 30 uM after 48 hrs by DAPI/Alexa fluor 633 phalloidin staining based high-content imaging analysis; assay type: functional, cell-based
In short: (§1)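 LNCaP seeded 72 h on poly-L-ornithine-coated plates and treated 48 h in three replicate wells: DMSO vehicle, compounds at 30 μM, TOFA 10 μM or orlistat 20 μM. Then 3 h at 37 °C in serum-free RPMI with 0.2% BSA and 15 μM NBD-cholesterol. PFA-fixed, glycine-quenched, stained with DAPI and phalloidin. Imaged at 10× to 1000 cells/well; per-cell NBD mean fluorescence, about 3000 cells/treatment, mean ± SD.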

LNCaP [2] = assay: Induction of cholesterol metabolism deregulation in human LNCAP cells assessed as effect on cellular lipid content at 30 uM after 48 hrs by DAPI/Alexa fluor 633 phalloidin staining based high-content imaging analysis; assay type: functional, cell-based
LNCaP [3] = assay: Induction of cholesterol metabolism deregulation in human LNCAP cells assessed as reduction in free NBD-cholesterol uptake
LNCaP [4] = assay: Cytotoxicity against human LNCAP cells assessed as reduction in cell viability at 10 uM after 72 hrs by alamar blue assay relative to control; assay type: functional
In short: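 LNCaP cells (ATCC) in phenol-red-free RPMI-1640 with 5% FBS, 37 °C, 5% CO2, seeded 4000/well for 24 h, then exposed 72 h. Stocks in DMSO, final DMSO 0.3%; DMSO as negative and vinblastine 50 nM as positive control. Viability read by alamarBlue metabolic reduction. Triplicate points, at least three independent experiments.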

LNCaP [5] = assay: Induction of cholesterol metabolism deregulation in human LNCAP cells assessed as effect on fatty acid uptake at 30 uM after 48 hrs by DAPI/Alexa fluor 633 phalloidin staining based high-content imaging analysis; assay type: functional, cell-based
LNCaP [6] = assay: Induction of cholesterol metabolism deregulation in human LNCAP cells assessed as reduction in NBD-cholesterol uptake at 10 uM after 48 hrs by DAPI/Alexa fluor 633 phalloidin staining based high-content imaging analysis; assay type: functional, cell-based
LNCaP [7] = assay: Induction of cholesterol metabolism deregulation in human LNCAP cells assessed as reduction in NBD-cholesterol uptake at 20 uM after 48 hrs by DAPI/Alexa fluor 633 phalloidin staining based high-content imaging analysis; assay type: functional, cell-based; in short: as §1

| SMILES | Activity (LNCaP [1]) | Activity (LNCaP [2]) | Activity (LNCaP [3]) | Activity (LNCaP [4]) [%] | Activity (LNCaP [5]) | Activity (LNCaP [6]) | Activity (LNCaP [7]) |
| --- | --- | --- | --- | --- | --- | --- | --- |
| C=C1C[C@]23C[C@@]1(O)CC[C@H]2[C@@]12C=C[C@H](O)[C@](C)(C(=O)O1)[C@H]2[C@@H]3C(=O)NCCc1ccc(F)cc1 | Active | inactive | Active | <30 | inactive | – | – |
| C=C1C[C@]23C[C@@]1(O)CC[C@H]2[C@@]12C=C[C@H](O)[C@](C)(C(=O)O1)[C@H]2[C@@H]3C(=O)NCCc1ccc(OC)cc1 | – | – | – | <30 | – | – | – |
| C=C1C[C@]23C[C@@]1(O)CC[C@H]2[C@@]12C=C[C@H](O)[C@](C)(C(=O)O1)[C@H]2[C@@H]3C(=O)NCc1ccc(OC)cc1 | – | – | – | <30 | – | – | – |
| CCCCCCCCCCCCCCOc1ccc(C(=O)O)o1 | – | – | – | – | – | Active | – |
| C=C1C[C@]23C[C@@]1(O)CC[C@H]2[C@@]12C=C[C@H](O)[C@](C)(C(=O)O1)[C@H]2[C@@H]3C(=O)NCCc1ccc(Br)cc1 | Active | inactive | Active | <30 | inactive | – | – |
| C=C1C[C@]23C[C@@]1(O)CC[C@H]2[C@@]12C=C[C@H](O)[C@](C)(C(=O)O1)[C@H]2[C@@H]3C(=O)NCCc1ccc(Cl)cc1 | – | – | – | <30 | – | – | – |
| C=C1C[C@]23C[C@@]1(O)CC[C@H]2[C@@]12C=C[C@H](O)[C@](C)(C(=O)O1)[C@H]2[C@@H]3C(=O)NCCc1ccccc1 | – | – | – | <30 | – | – | – |
| C=C1C[C@]23C[C@@]1(O)CC[C@H]2[C@@]12C=C[C@H](O)[C@](C)(C(=O)O1)[C@H]2[C@@H]3C(=O)NCc1ccccc1 | – | – | – | <30 | – | – | – |
| C=C1C[C@]23C[C@@]1(O)CC[C@H]2[C@@]12C=C[C@H](O)[C@](C)(C(=O)O1)[C@H]2[C@@H]3C(=O)NCc1ccc(Cl)cc1 | Active | inactive | Active | <30 | inactive | – | – |
| C=C1C[C@]23C[C@@]1(O)CC[C@H]2[C@@]12C=C[C@H](O)[C@](C)(C(=O)O1)[C@H]2[C@@H]3C(=O)NCCc1ccccn1 | Active | inactive | Active | <30 | inactive | – | – |
| C=C1C[C@]23C[C@@]1(O)CC[C@H]2[C@@]12C=C[C@H](O)[C@](C)(C(=O)O1)[C@H]2[C@@H]3C(=O)O [GIBBERELLIN GA3] | Active | inactive | – | <30 | inactive | – | – |
| C=C1C[C@]23C[C@@]1(O)CC[C@H]2[C@@]12C=C[C@H](O)[C@](C)(C(=O)O1)[C@H]2[C@@H]3C(=O)NCc1ccc(F)cc1 | – | – | – | <30 | – | – | – |
| C=C1C[C@]23C[C@@]1(O)CC[C@H]2[C@@]12C=C[C@H](O)[C@](C)(C(=O)O1)[C@H]2[C@@H]3C(=O)NCCc1cccs1 | – | – | – | <30 | – | – | – |
| CCCCCCCCCCC[C@@H](C[C@@H]1OC(=O)[C@H]1CCCCCC)OC(=O)[C@H](CC(C)C)NC=O | – | – | – | – | – | – | Active |
| C=C1C[C@]23C[C@@]1(O)CC[C@H]2[C@@]12C=C[C@H](O)[C@](C)(C(=O)O1)[C@H]2[C@@H]3C(=O)NCc1ccc(Br)cc1 | Active | inactive | Active | <30 | inactive | – | – |
